Active and inactive are the calls of the source. The rule behind the calls is not given here.
Columns and labels:
[1] = tested on: A549; assay: Induction of apoptosis in human A549 cells assessed as cleavage of caspase-8 at 5 uM after 36 hrs by Western blotting; assay type: functional, cell-based
[2] = Cytotoxicity against human BEAS2B cells uo to 80 uM after 48 hrs by alamar blue assay; assay type: cell-based; conditions: beas-2b
Method in brief: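 Beas-2b cells seeded at 5000/well in RPMI 1640 + 10% FBS, 24 h at 37 °C, 5% CO2; then treated 0-80 μM in triplicate per concentration, 0.1% DMSO final, 48 h. Viability read by Alamar Blue per manufacturer's protocol; mean ± SE of three separate experiments.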

[3] = tested on: A549; assay: Cytotoxicity against human A549 cells after 48 hrs by alamar blue assay; assay type: functional, cell-based; conditions: A549, 48 h
[4] = tested on: A549; assay: Induction of apoptosis in human A549 cells assessed as decrease of procaspase-3 level after 36 hrs by Western blotting; assay type: functional, cell-based
Method in brief: (§1)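 A549 cells exposed 0-10 μM or 0.1% DMSO for 36 h; lysed in SDS sample buffer, boiled, SDS-PAGE, PVDF transfer, blocked in 5% milk PBST, primary antibody overnight, HRP secondary with chemiluminescence. Probed for pro-caspase 3, pro-caspase 9, PARP, Bcl-2, Bax, Bak, actin. One of three repeats shown.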

[5] = tested on: A549; assay: Induction of apoptosis in human A549 cells assessed as blockade of sub-G1 phase increase at 5 uM after 36 hrs using propidium iodide staining by flow cytometry in presence of 4,4'-diisothiocyano- 2,2'-stilbenedisulfonic acid; assay type: functional, cell-based
Method in brief: (§2)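 Ethanol-fixed cells stained with RNase (200 μg/mL) and PI (10 μg/mL) 30 min; sub-G1 population by flow cytometry on ≥10 000 cells; mean ± SE of three experiments.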

[6] = tested on: A549; assay: Induction of apoptosis in human A549 cells assessed as loss of mitochondrial cytochrome c at 5 uM after up to 48 hrs by Western blotting; assay type: functional, cell-based
Method in brief: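 A549 cells treated 5 μM or 0.1% DMSO for 36 or 48 h. Cells homogenized in sucrose/HEPES buffer A on ice, then spun at 750g twice and 10000g for 60 min at 4 °C; pellet taken as mitochondrial fraction, supernatant as cytosolic. Cytochrome c in each fraction by Western blot. One of three repeats shown.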

[7] = tested on: A549; assay: Induction of autophagy in human A549 cells assessed as acridine orange stain incorporation at 5 uM after 24 hrs by fluorescence microscopic analysis; assay type: functional, cell-based
[8] = tested on: A549; assay: Cell cycle arrest in human A549 cells assessed as accumulation at sub-G1 phase after 48 hrs using propidium iodide staining by flow cytometry; assay type: functional, cell-based
Method in brief: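 A549 cells treated 0-5 μM (0.31-5 μM) or 0.1% DMSO vehicle for 48 h. 5 × 10^5 cells fixed in 70% ethanol on ice ≥2 h, stained with RNase (200 μg/mL) and PI (10 μg/mL) 30 min at room temperature; sub-G1 fraction by flow cytometry, ≥10 000 cells per sample; mean ± SE of three experiments.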

[9] = tested on: A549; assay: Induction of apoptosis in human A549 cells assessed as increase of Bax protein level at 5 uM after 36 hrs by Western blotting; assay type: functional, cell-based; method in brief: as §1
[10] = tested on: A549; assay: Induction of apoptosis in human A549 cells assessed as loss of mitochondria membrane potential at 5 uM after up to 48 hrs using 3,3'-diethyloxacarbocyanine iodide staining by flow cytometry; assay type: functional, cell-based
Method in brief: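 A549 cells treated with 5 μM or 0.1% DMSO for indicated times; 5 × 10^5 cells stained with 50 nM DiOC2(3), 15 min, 37 °C, dark, washed in cold PBS. Flow cytometry, excitation 488 nm, emission 525 nm (FL-1); low-uptake cells scored as mitochondrial damage against untreated controls. One of three repeats shown.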

[11] = tested on: A549; assay: Induction of apoptosis in human A549 cells assessed as cleavage of PARP at 5 uM after 36 hrs by Western blotting; assay type: functional, cell-based
[12] = tested on: A549; assay: Induction of apoptosis in human A549 cells assessed as increase in DNA breaks at 5 uM after 24 hrs by flow cytometry based TUNEL assay; assay type: functional
Method in brief: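 A549 cells exposed to 5 μM for various times. 5 × 10^5 cells fixed in 1% paraformaldehyde and 70% ethanol, TdT reaction with DIG-dUTP 30 min at 37 °C, anti-DIG-fluorescein 30 min in the dark, then PI (5 μg/mL) plus RNase A (100 μg/mL) 30 min; fluorescence by flow cytometry. One of three repeats shown.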

[13] = tested on: A549; assay: Induction of apoptosis in human A549 cells assessed as blockade of sub-G1 phase increase at 5 uM after 36 hrs using propidium iodide staining by flow cytometry in presence of N-acetyl-cysteine; assay type: functional, cell-based; method in brief: as §2
[14] = tested on: A549; assay: Induction of apoptosis in human A549 cells assessed as increase of Bak protein level at 5 uM after 36 hrs by Western blotting; assay type: functional, cell-based; method in brief: as §1
[15] = tested on: A549; assay: Induction of apoptosis in human A549 cells assessed as decrease of procaspase-9 level after 36 hrs by Western blotting; assay type: functional, cell-based; method in brief: as §1
[16] = tested on: A549; assay: Induction of apoptosis in human A549 cells assessed as reduction of Bcl-2 protein level at 5 uM after 36 hrs by Western blotting; assay type: functional, cell-based; method in brief: as §1
[17] = tested on: A549; assay: Induction of apoptosis in human A549 cells assessed as blockade of sub-G1 phase increase at 5 uM after 36 hrs using propidium iodide staining by flow cytometry in presence of Z-VAD-fmk; assay type: functional, cell-based; method in brief: as §2
[18] = tested on: Mus musculus; assay: Toxicity in human A549 cells xenografted BALB/c nude mouse assessed as histological changes in kidney at 3 mg/kg, sc qd for 5 days; assay type: organism-based; set-up: dose 3 mg/kg, route subcutaneous; conditions: in vivo, 120 h
Method in brief: (§3)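 Xenograft setting: female athymic BALB/c nu/nu mice bearing sc A549 tumors (80-120 mm3 at day 0), six per group, daily sc dosing days 0-4 in 20% Tween 80 in saline; vehicle controls. Body weight recorded three times weekly up to days 21-28. Brain, liver and kidney fixed in 4% formalin, paraffin-embedded and sectioned for histology.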

[19] = tested on: Mus musculus; assay: Toxicity in human A549 cells xenografted BALB/c nude mouse assessed as histological changes in brain at 3 mg/kg, sc qd for 5 days; assay type: organism-based; set-up: dose 3 mg/kg, route subcutaneous; conditions: in vivo, 120 h; method in brief: as §3
[20] = tested on: Mus musculus; assay: Toxicity in human A549 cells xenografted BALB/c nude mouse assessed as change in body weight at 3 mg/kg, sc qd for 5 days; assay type: organism-based; set-up: dose 3 mg/kg, route subcutaneous; conditions: in vivo, 120 h; method in brief: as §3
[21] = tested on: A549; assay: Induction of apoptosis in human A549 cells assessed as increase of p53 protein level at 5 uM after 2 hrs by Western blotting; assay type: functional, cell-based
Method in brief: (§4)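 A549 cells given 5 μM or 0.1% DMSO for 0-16 h; SDS lysates run on SDS-PAGE, transferred to PVDF, blocked in 5% milk PBST, primary antibody overnight, HRP secondary and chemiluminescence. p53, p21 and actin probed; one of three repeats shown.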

[22] = tested on: A549; assay: Antitumor activity against human A549 cells xenografted in BALB/c nude mouse assessed as increase in activated caspase-3 protein expression in tumor at 3 mg/kg, sc qd for 5 days by immunohistochemistry; assay type: functional, organism-based; set-up: dose 3 mg/kg
Method in brief: (§5)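 Female athymic BALB/c nu/nu mice, 6-8 weeks, 18-22 g; 1 × 10^7 A549 cells implanted sc on back. At 80-120 mm3 tumors, randomized (six per group, day 0); daily sc dosing days 0-4 in 20% Tween 80/saline, >1.5 cm from tumor; vehicle controls. Tumor L and W measured to day 21-28; TV = (L × W2)/2, RTV = TVn/TV0. Activated caspase-3 immunohistochemistry on formalin-fixed paraffin tumor sections (day 28 after inoculation).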

[23] = tested on: A549; assay: Antitumor activity against human A549 cells xenografted in BALB/c nude mouse assessed as inhibition of tumor growth at 3 mg/kg, sc qd for 5 days; assay type: functional, organism-based; set-up: dose 3 mg/kg; method in brief: as §5
[24] = tested on: Mus musculus; assay: Toxicity in human A549 cells xenografted BALB/c nude mouse assessed as histological changes in liver at 3 mg/kg, sc qd for 5 days; assay type: organism-based; set-up: dose 3 mg/kg, route subcutaneous; conditions: in vivo, 120 h; method in brief: as §3
[25] = tested on: A549; assay: Induction of apoptosis in human A549 cells assessed as increase of p53 protein level at 5 uM after 8 hrs by Western blotting; assay type: functional, cell-based; method in brief: as §4

For `COc1cc(/C=C/C=C/C=C/C=C/c2[nH]ccc2Cl)oc(=O)c1` [AUXARCONJUGATIN B], the Activity [1] was “inactive”, the Activity [2] was “Non-toxic” and the IC50 [3] was 0.6 µM. The Activity [4] was “Dose-dependent effect”, the Activity [5] was “inactive” and the Activity [6] was “Active”. The Activity [7] was “inactive”, the Activity [8] was “Dose-dependent effect” and the Activity [9] was “inactive”. For the same compound, the Activity [10] was “Active”, the Activity [11] was “Active” and the Activity [12] was 42%. For the same compound, the Activity [13] was “inactive”, the Activity [14] was “Active” and the Activity [15] was “Dose-dependent effect”. The Activity [16] was “Active” and the Activity [17] was “Active”.

For `CCCCc1c(OC)cc(/C(C)=C/C=C/C=C/C=C/c2[nH]ccc2Cl)oc1=O`, the Activity [1] was “inactive”, the Activity [2] was “Non-toxic” and the IC50 [3] was 0.01 µM. The Activity [4] was “Dose-dependent effect”, the Activity [5] was “inactive” and the Activity [6] was “Active”. The Activity [18] was “Non-toxic”, the Activity [7] was “inactive” and the Activity [19] was “Non-toxic”. The Activity [20] was “Non-toxic”, the Activity [8] was “Dose-dependent effect” and the Activity [9] was “inactive”. The Activity [21] was “Active”, the Activity [10] was “Active” and the Activity [11] was “Active”. The Activity [22] was “Active”, the Activity [12] was 47% and the Activity [13] was “inactive”. For the same compound, the Activity [14] was “Active”, the Activity [23] was “Active” and the Activity [24] was “Non-toxic”. For the same compound, the Activity [15] was “Dose-dependent effect”, the Activity [16] was “Active” and the Activity [17] was “Active”. For the same compound, the Activity [25] was “Active”.

With `CCCCc1c(OC)cc(/C=C/C=C/C=C/C=C/c2[nH]ccc2Cl)oc1=O` the IC50 [3] was 5 µM.

Compound `COc1cc(/C(C)=C/C=C/C=C/C=C/c2[nH]ccc2Cl)oc(=O)c1C` has an IC50 [3] of 5.2 µM.

Compound `COc1cc(/C=C/C=C/C=C/C=C/c2c(Cl)ccn2S(C)(=O)=O)oc(=O)c1C` has an IC50 [3] greater than 20 µM.

Work on `COc1cc(/C=C/C=C/C=C/C=C/c2[nH]ccc2Cl)oc(=O)c1C` [AUXARCONJUGATIN A] yielded an IC50 [3] of 1.2 µM.

`COc1cc(/C(C)=C/C=C/C=C/C=C/c2[nH]ccc2Cl)oc(=O)c1` gave an IC50 [3] of 2.5 µM.

With `CC\C(=C/C=C/C=C/C=C/c1[nH]ccc1Cl)c1cc(OC)c(C)c(=O)o1` the IC50 [3] was 5.6 µM.

With `COc1cc(/C=C/C=C/C=C/C=C/c2sccc2Cl)oc(=O)c1C` the IC50 [3] was greater than 20 µM.

Compound `O=c1cc(O)cc(/C=C/C=C/C=C/C=C/c2[nH]ccc2Cl)o1` has an IC50 [3] greater than 20 µM.

For `COc1cc(/C=C/C=C/C=C/C=C/c2sccc2Cl)oc(=O)c1`, the IC50 [3] was greater than 20 µM.

For `COc1cc(/C=C/C=C/C=C/C=C/c2ccccc2Cl)oc(=O)c1C`, the IC50 [3] was greater than 20 µM.

Work on `COc1cc(/C=C/C=C/C=C/C=C/c2cccc(Cl)c2)oc(=O)c1C` yielded an IC50 [3] greater than 20 µM.

`C/C=C/C=C/C=C/C=C/c1cc(OC)c(C)c(=O)o1` showed an IC50 [3] greater than 20 µM.

Work on `Cc1c(O)cc(/C=C/C=C/C=C/C=C/c2[nH]ccc2Cl)oc1=O` yielded an IC50 [3] greater than 20 µM.
